# Reference: ChEMBL document CHEMBL3826914, “Selective photodepletion of malignant T cells in extracorporeal photopheresis with selenorhodamine photosensitizers” (Bioorg Med Chem, 2016)
# Tested on: not listed separately
# Assay: Drug extrusion in human CD4 positive cells assessed as change in mean fluorescence intensity at 5 x 10^-8 M preincubated for 20 mins followed by growth in photosensitizer-free media for 30 mins by flow cytometric analysis relative to control
# Type: cell-based
# Settings: 0.5 h, 0.05 µM
row,Compound,Activity [%]
1,CN1CCC(C)(C)c2cc3c(cc21)[Se]c1cc2c(cc1=C3c1ccc(C(=O)N3CCCCC3)s1)C(C)(C)CC[N+]=2C.[Cl-],53.3

# Tested on: not listed separately
# Assay: Drug extrusion in human CD3 positive cells assessed as change in mean fluorescence intensity at 5 x 10^-8 M preincubated for 20 mins followed by growth in photosensitizer-free media for 30 mins by flow cytometric analysis relative to control
# Type: cell-based
# Settings: 0.5 h, 0.05 µM
row,Compound,Activity [%]
1,CN1CCC(C)(C)c2cc3c(cc21)[Se]c1cc2c(cc1=C3c1ccc(C(=O)N3CCCCC3)s1)C(C)(C)CC[N+]=2C.[Cl-],51.3

# Tested on: not listed separately
# Assay: Drug uptake in SEB-stimulated human CD25 negative cells assessed as mean fluorescence intensity at 5 x 10^-8 M preincubated for 20 mins followed by growth in photosensitizer-free media for 30 mins by flow cytometric analysis relative to control
# Settings: 0.5 h, 0.05 µM
row,Compound,Flu intensity [a.u.]
1,CN1CCC(C)(C)c2cc3c(cc21)[Se]c1cc2c(cc1=C3c1ccc(C(=O)N3CCCCC3)s1)C(C)(C)CC[N+]=2C.[Cl-],2500

# Tested on: not listed separately
# Assay: (§1) Phototoxicity human CD4 positive cells co-cultured with GFP expressing human HUT78 cells assessed as cell survival at 7.5 x 10^-8 M preincubated 20 mins in photosensitizer media followed by growth in photosensitizer-free media for 30 mins measured 18 hrs after exposure to 5 J/cm2 irradiation by FACS analysis
# Type: cell-based
# Settings: read-out: Survival
# Procedure, shortened: (§2)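 Non-stimulated PBMCs from healthy donors (Ficoll-separated) were mixed 5:1 with GFP-transfected, sorted (>98%) HUT-78 cells. Cells took up 7.5×10^-8 M photosensitizer for 20 min, then spent 30 min in dye-free medium. They were exposed to 5 J cm^-2 light (600 nm LED) with rotation at 180 rpm. Survival was gated by FACS (GFP, CD3, CD4, CD8) 18 h later versus non-irradiated controls. Triplicate; mean ± SEM.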
row,Compound,"viability at 18 h, 0.075 µM [%]"
1,CN1CCC(C)(C)c2cc3c(cc21)[Se]c1cc2c(cc1=C3c1ccc(C(=O)N3CCCCC3)s1)C(C)(C)CC[N+]=2C.[Cl-],1.1

# Tested on: ABCB1
# Assay: Passive permeability in dog MDCK2-MDR1 cells expressing ABCB1 at 5 uM after 30 mins in presence of compound 15 by LC-MS/MS analysis
# Type: ADME, cell-based, Canis lupus familiaris, MDCK-II
# Settings: MDCK-MDR1, with compound 15 (concentration not stated), read-out: permeability
# Procedure, shortened: (§3)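 MDR1-transfected MDCKII cells (passage 16–42) were seeded at 50,000 cells cm^-2 on Transwell filters and used on day 6. Monolayers were rinsed in DPBS with 10^-2 M HEPES, pH 7.4, at 37 °C. They were preincubated 30 min in 4.3 mg/mL BSA/DPBSH with or without 5×10^-6 M P-gp inhibitor. 5 μM dye was added apically or basolaterally and samples taken after 1 h at 37 °C with nutation. Quantitation was by LC-MS/MS; P_passive is the mean of P_AB and P_BA under full inhibition. Mean ± SD.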
row,Compound,"Papp at 0.5 h, 5 µM [×10⁻⁶ cm/s]"
1,CN1CCC(C)(C)c2cc3c(cc21)[Se]c1cc2c(cc1=C3c1ccc(C(=O)N3CCCCC3)s1)C(C)(C)CC[N+]=2C.[Cl-],0.2

# Tested on: HuT78
# Assay: Drug uptake in GFP expressing human HUT78 cells co-cultured with non-stimulated human PBMC cells assessed as change in mean fluorescence intensity at 7.5 x 10^-8 M after 20 mins followed by growth in photosensitizer-free media for 30 mins by flow cytometric analysis relative to control
# Type: cell-based
# Settings: hut78, 0.5 h, 0.075 µM
row,Compound,Activity [%]
1,CN1CCC(C)(C)c2cc3c(cc21)[Se]c1cc2c(cc1=C3c1ccc(C(=O)N3CCCCC3)s1)C(C)(C)CC[N+]=2C.[Cl-],43.1

# Tested on: not listed separately
# Assay: Drug extrusion in SEB-stimulated human CD25 positive cells assessed as change in mean fluorescence intensity at 5 x 10^-8 M preincubated for 20 mins followed by growth in photosensitizer-free media for 30 mins by flow cytometric analysis relative to control
# Settings: 0.5 h, 0.05 µM
row,Compound,Activity [%]
1,CN1CCC(C)(C)c2cc3c(cc21)[Se]c1cc2c(cc1=C3c1ccc(C(=O)N3CCCCC3)s1)C(C)(C)CC[N+]=2C.[Cl-],33.5

# Tested on: not listed separately
# Assay: Drug extrusion in SEB-stimulated human CD25 negative cells assessed as mean fluorescence intensity at 5 x 10^-8 M preincubated for 20 mins followed by growth in photosensitizer-free media for 30 mins by flow cytometric analysis relative to control
# Settings: 0.5 h, 0.05 µM
row,Compound,Flu intensity [a.u.]
1,CN1CCC(C)(C)c2cc3c(cc21)[Se]c1cc2c(cc1=C3c1ccc(C(=O)N3CCCCC3)s1)C(C)(C)CC[N+]=2C.[Cl-],1100

# Tested on: not listed separately
# Assay: Drug extrusion in human CD8 positive cells assessed as change in mean fluorescence intensity at 5 x 10^-8 M preincubated for 20 mins followed by growth in photosensitizer-free media for 30 mins by flow cytometric analysis relative to control
# Type: cell-based
# Settings: 0.5 h, 0.05 µM
row,Compound,Activity [%]
1,CN1CCC(C)(C)c2cc3c(cc21)[Se]c1cc2c(cc1=C3c1ccc(C(=O)N3CCCCC3)s1)C(C)(C)CC[N+]=2C.[Cl-],76.2

# Tested on: not listed separately
# Assay: as §1, with “CD3” for “CD4”
# Type: cell-based
# Settings: read-out: Survival
# Procedure, shortened: as §2
row,Compound,"viability at 18 h, 0.075 µM [%]"
1,CN1CCC(C)(C)c2cc3c(cc21)[Se]c1cc2c(cc1=C3c1ccc(C(=O)N3CCCCC3)s1)C(C)(C)CC[N+]=2C.[Cl-],7.2

# Tested on: HuT78
# Settings: human, hut78, 0.5 h, 0.075 µM
row,Compound,Flu intensity [a.u.]
1,CN1CCC(C)(C)c2cc3c(cc21)[Se]c1cc2c(cc1=C3c1ccc(C(=O)N3CCCCC3)s1)C(C)(C)CC[N+]=2C.[Cl-],9130

# Tested on: not listed separately
# Assay: Drug extrusion in SEB-stimulated human CD25 positive cells assessed as mean fluorescence intensity at 5 x 10^-8 M preincubated for 20 mins followed by growth in photosensitizer-free media for 30 mins by flow cytometric analysis relative to control
# Settings: 0.5 h, 0.05 µM
row,Compound,Flu intensity [a.u.]
1,CN1CCC(C)(C)c2cc3c(cc21)[Se]c1cc2c(cc1=C3c1ccc(C(=O)N3CCCCC3)s1)C(C)(C)CC[N+]=2C.[Cl-],7300

# Tested on: ABCB1
# Assay: Permeability from basolateral to apical side in dog MDCK2-MDR1 cells expressing ABCB1 at 5 uM after 30 mins in absence of compound 15 by LC-MS/MS analysis
# Type: ADME, cell-based, Canis lupus familiaris, MDCK-II
# Settings: MDCK-MDR1, read-out: permeability
# Procedure, shortened: as §3
row,Compound,"Papp B→A at 0.5 h, 5 µM [×10⁻⁶ cm/s]"
1,CN1CCC(C)(C)c2cc3c(cc21)[Se]c1cc2c(cc1=C3c1ccc(C(=O)N3CCCCC3)s1)C(C)(C)CC[N+]=2C.[Cl-],6.5

# Tested on: ABCB1
# Assay: Permeability from apical to basolateral side in dog MDCK2-MDR1 cells expressing ABCB1 at 5 uM after 30 mins in absence of compound 15 by LC-MS/MS analysis
# Type: ADME, cell-based, Canis lupus familiaris, MDCK-II
# Settings: MDCK-MDR1, read-out: permeability
# Procedure, shortened: as §3
row,Compound,"Papp A→B at 0.5 h, 5 µM [×10⁻⁶ cm/s]"
1,CN1CCC(C)(C)c2cc3c(cc21)[Se]c1cc2c(cc1=C3c1ccc(C(=O)N3CCCCC3)s1)C(C)(C)CC[N+]=2C.[Cl-],0.18

# Tested on: not listed separately
# Assay: Drug uptake in SEB-stimulated human CD25 positive cells assessed as mean fluorescence intensity at 5 x 10^-8 M preincubated for 20 mins followed by growth in photosensitizer-free media for 30 mins by flow cytometric analysis relative to control
# Settings: 0.5 h, 0.05 µM
row,Compound,Flu intensity [a.u.]
1,CN1CCC(C)(C)c2cc3c(cc21)[Se]c1cc2c(cc1=C3c1ccc(C(=O)N3CCCCC3)s1)C(C)(C)CC[N+]=2C.[Cl-],10900

# Tested on: ABCB1
# Assay: Permeability from basolateral to apical side in dog MDCK2-MDR1 cells expressing ABCB1 at 5 uM after 30 mins in presence of compound 15 by LC-MS/MS analysis
# Type: ADME, cell-based, Canis lupus familiaris, MDCK-II
# Settings: MDCK-MDR1, with compound 15 (concentration not stated), read-out: permeability
# Procedure, shortened: as §3
row,Compound,"Papp B→A at 0.5 h, 5 µM [×10⁻⁶ cm/s]"
1,CN1CCC(C)(C)c2cc3c(cc21)[Se]c1cc2c(cc1=C3c1ccc(C(=O)N3CCCCC3)s1)C(C)(C)CC[N+]=2C.[Cl-],0.4

# Tested on: not listed separately
# Assay: N-octanol/water partition coefficient, logP of the compound at 23 degC after 1 hr by HPLC based shake flask method
# Type: physicochemical
# Settings: not given
# Procedure, shortened: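 Shake-flask method using 1-octanol: 3–5 min of mixing, then 1 h settling. Equilibration and measurement were at 23 °C, in triplicate.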
row,Compound,logP
1,CN1CCC(C)(C)c2cc3c(cc21)[Se]c1cc2c(cc1=C3c1ccc(C(=O)N3CCCCC3)s1)C(C)(C)CC[N+]=2C.[Cl-],3.42

# Tested on: ABCB1
# Assay: Permeability from apical to basolateral side in dog MDCK2-MDR1 cells expressing ABCB1 at 5 uM after 30 mins in presence of compound 15 by LC-MS/MS analysis
# Type: ADME, cell-based, Canis lupus familiaris, MDCK-II
# Settings: MDCK-MDR1, with compound 15 (concentration not stated), read-out: permeability
# Procedure, shortened: as §3
row,Compound,"Papp A→B at 0.5 h, 5 µM [×10⁻⁶ cm/s]"
1,CN1CCC(C)(C)c2cc3c(cc21)[Se]c1cc2c(cc1=C3c1ccc(C(=O)N3CCCCC3)s1)C(C)(C)CC[N+]=2C.[Cl-],0.051

# Tested on: not listed separately
# Assay: Drug extrusion in SEB-stimulated human CD25 negative cells assessed as change in mean fluorescence intensity at 5 x 10^-8 M preincubated for 20 mins followed by growth in photosensitizer-free media for 30 mins by flow cytometric analysis relative to control
# Settings: 0.5 h, 0.05 µM
row,Compound,Activity [%]
1,CN1CCC(C)(C)c2cc3c(cc21)[Se]c1cc2c(cc1=C3c1ccc(C(=O)N3CCCCC3)s1)C(C)(C)CC[N+]=2C.[Cl-],58

# Tested on: HuT78
# Assay: as §1, with “in” for “human CD4 positive cells co-cultured with”, “HUT78 cells co-cultured with human PBMC” for “HUT78”
# Type: functional
# Settings: HuT78, light or radiation study, read-out: Survival
# Procedure, shortened: as §2
row,Compound,viability at 0.075 µM [%]
1,CN1CCC(C)(C)c2cc3c(cc21)[Se]c1cc2c(cc1=C3c1ccc(C(=O)N3CCCCC3)s1)C(C)(C)CC[N+]=2C.[Cl-],2.4

# Tested on: HuT78
# Settings: human, hut78, 0.5 h, 0.075 µM
# Remark: another data set of the same source
row,Compound,Flu intensity [a.u.]
1,CN1CCC(C)(C)c2cc3c(cc21)[Se]c1cc2c(cc1=C3c1ccc(C(=O)N3CCCCC3)s1)C(C)(C)CC[N+]=2C.[Cl-],6240

# Tested on: not listed separately
# Assay: as §1, with “CD8” for “CD4”
# Type: cell-based
# Settings: read-out: Survival
# Procedure, shortened: as §2
row,Compound,"viability at 18 h, 0.075 µM [%]"
1,CN1CCC(C)(C)c2cc3c(cc21)[Se]c1cc2c(cc1=C3c1ccc(C(=O)N3CCCCC3)s1)C(C)(C)CC[N+]=2C.[Cl-],42.4
